The values below come from ChEMBL document CHEMBL3271997, “Reactions of 2-acyloxyisobutyryl halides with nucleosides. 6. Synthesis and biological evaluation of some 3'-acyl derivatives of 2,2'-anhydro-1-(beta-D-arabinofuranosyl)cytosine hydrochloride” (J Med Chem, 1976).

Active and inactive are the calls of the source. The calls are words filed in the database; no cut-off is given here.

The subject of one experiment is Herpesviridae sp. The experiment is described as follows: Antiviral activity against Herpes simplex virus HF infected in African green monkey BGM cells after 6 days by plaque reduction assay. The class given is functional. Conditions: 144 h, read-out: ED50 (the source's name). The method, boiled down:
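Quantitative plaque reduction assay. Confluent BGM monolayers were infected with 100-200 pfu of HSV (HF strain) and overlaid with 1.25% agar in MEM with 2.0% bovine serum containing graded compound concentrations. A second overlay with neutral red (1:20000) was added on day 4, and plaques were counted on day 6. ED50, the μM concentration giving 50% plaque reduction, was taken from a probability plot of % inhibition against concentration.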
For orientation: Plaque reduction counts the foci of infection that form in a cell layer.

The subject of experiment [1] is L1210. Description: Antitumor activity against mouse L1210 cells allografted in BDF1 mouse assessed as survival at 200 mg/kg, ip administered as single dose 24 hrs post-implantation after 30 days. The class given is functional, organism-based. The arrangement: dose 200 mg/kg. An outline of the steps:
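BDF1 mice were inoculated ip with 1-2 × 10⁵ L1210 cells. After 24 h, one ip dose was given as a solution or suspension in aqueous 0.9% NaCl, 0.4% polysorbate 80, 0.5% low-viscosity Na carboxymethylcellulose and 0.9% benzyl alcohol. Mice were followed for 30 days, with 8-10 per group. The read-out is % increase in life span versus infected controls, plus the count of 30-day survivors.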

In the next experiment the test system is Vaccinia virus. Description: Antiviral activity against Vaccinia virus IHD infected in African green monkey BGM cells after 6 days by plaque reduction assay. In kind it is functional. Conditions: Orthopoxvirus vaccinia, 144 h, read-out: ED50 (the source's name).
A further experiment concerns HeLa. Description: Cytotoxicity against human HeLa cells after 48 hrs by Coulter counting analysis. The conditions noted are these: read-out: ED50 (the source's name). The class given is functional. An outline of the steps: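 HeLa cells (10⁵) were grown for 2 days at 37° in MEM with 10% bovine serum. The medium was then replaced with fresh medium containing serial compound dilutions. After 48 h, cells were dispersed with 0.02% trypsin and 0.04% versene and counted on a Coulter counter. The result is expressed as ED50 in μg/ml.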

The subject of experiment [2] is L1210. Description: Antitumor activity against mouse L1210 cells allografted in BDF1 mouse assessed as increase in life span at 200 mg/kg, ip administered as single dose 24 hrs post-implantation measured up to 30 days relative to control. In kind it is functional. Conditions: route intraperitoneal. The method, boiled down:
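BDF1 mice inoculated ip with 1-2 × 10⁵ L1210 cells; 24 h later a single ip dose given as solution or suspension in aqueous 0.9% NaCl, 0.4% polysorbate 80, 0.5% low-viscosity sodium carboxymethylcellulose, 0.9% benzyl alcohol. Mice held on normal diet for 30 days. Groups of eight to ten animals; percent increase in life span versus untreated infected controls, with 30-day survivors counted.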

As a reminder, the ILS is the gain in survival time of treated over control animals, in per cent.

In the case of `C=CCCCCCCCCC(=O)O[C@H]1[C@@H]2Oc3nc(=N)ccn3[C@@H]2O[C@@H]1CO.Cl`, the EC50 in the experiment with Herpesviridae sp. turned out to be 1200 nM; in the experiment with Vaccinia virus, 510 nM; in the experiment on HeLa it was 0.05 µg/mL. Further, in the experiment on L1210 [1], the outcome was inactive. Also, the ILS at 200 mg/kg in the experiment on L1210 [2] amounted to 38%.
For `CCCCCC(=O)O[C@H]1[C@@H]2Oc3nc(=N)ccn3[C@@H]2O[C@@H]1CO.Cl` the same measures were 1550 nM, 230 nM, 0.1 µg/mL, “inactive” and 40%.
With `CCCCCCCC/C=C/CCCCCCCC(=O)O[C@H]1[C@@H]2Oc3nc(=N)ccn3[C@@H]2O[C@@H]1CO.Cl`, the EC50 in the experiment on Herpesviridae sp. stood at 1900 nM; with Vaccinia virus, 900 nM; in the experiment with HeLa it was 0.09 µg/mL. In the experiment on L1210 [2], the ILS at 200 mg/kg is more than 162%.
Consider `CCCCCCCCCCCC(=O)O[C@H]1[C@@H]2Oc3nc(=N)ccn3[C@@H]2O[C@@H]1CO.Cl`, for which the EC50 with Herpesviridae sp. came out at 640 nM; in the experiment on Vaccinia virus, 640 nM; in the experiment on HeLa, 0.1 µg/mL. In the experiment on L1210 [1], the outcome was inactive. Besides, in the experiment with L1210 [2], the ILS at 200 mg/kg is 40%.
In the case of `Cl.N=c1ccn2c(n1)O[C@H]1[C@H](OC(=O)Cc3ccccc3)[C@@H](CO)O[C@H]12`, the EC50 in the experiment with Herpesviridae sp. was determined as 560 nM; with Vaccinia virus it was 560 nM; with HeLa, 0.07 µg/mL. Besides, the result in the experiment on L1210 [1] was inactive. Besides, the ILS at 200 mg/kg with L1210 [2] is 33%.
On to `CC(C)C(=O)O[C@H]1[C@@H]2Oc3nc(=N)ccn3[C@@H]2O[C@@H]1CO.Cl`, for which the EC50 worked out at 8800 nM in the experiment on Herpesviridae sp., 1550 nM in the experiment on Vaccinia virus and 0.2 µg/mL in the experiment with HeLa. Moreover, the outcome with L1210 [1] was inactive. Also, the ILS at 200 mg/kg in the experiment with L1210 [2] came to 22%.
On to `Cl.N=c1ccn2c(n1)O[C@H]1[C@H](OC(=O)c3ccccc3)[C@@H](CO)O[C@H]12`, for which the results for the EC50 in the experiment with Herpesviridae sp., in the experiment with Vaccinia virus and with HeLa were 8200 nM, 5900 nM and 0.2 µg/mL, respectively. For the same molecule, in the experiment on L1210 [1], the result was inactive. The ILS at 200 mg/kg in the experiment on L1210 [2] was 17%.
With `CCCCCCCCCCC(=O)O[C@H]1[C@@H]2Oc3nc(=N)ccn3[C@@H]2O[C@@H]1CO.Cl`, the figures for the EC50 in the experiment on Herpesviridae sp., with Vaccinia virus and in the experiment on HeLa were 460 nM, 190 nM and 0.06 µg/mL, respectively. In the experiment on L1210 [1], the result was inactive. The ILS at 200 mg/kg with L1210 [2] is 87%.
The like results for `CCCCCCCC/C=C\CCCCCCCC(=O)O[C@H]1[C@@H]2Oc3nc(=N)ccn3[C@@H]2O[C@@H]1CO.Cl` were, in that order, 1200 nM, 670 nM, 0.08 µg/mL, “inactive” and 72%.
For `CCCCCCCCCC(=O)O[C@H]1[C@@H]2Oc3nc(=N)ccn3[C@@H]2O[C@@H]1CO.Cl` the same measures were 1050 nM, 150 nM, 0.2 µg/mL, “inactive” and 35%.
As for `CCCCCCCC/C=C\CCCCCCCCCCCC(=O)O[C@H]1[C@@H]2Oc3nc(=N)ccn3[C@@H]2O[C@@H]1CO.Cl`, the EC50 is more than 30000 nM with Herpesviridae sp., 30000 nM with Vaccinia virus and 0.18 µg/mL with HeLa. Further, the increase in life span (ILS) at 200 mg/kg in the experiment on L1210 [2] was more than 269%.
For `CCCCCCCCC(=O)O[C@H]1[C@@H]2Oc3nc(=N)ccn3[C@@H]2O[C@@H]1CO.Cl`, the EC50 is 400 nM with Herpesviridae sp., 290 nM with Vaccinia virus and 0.05 µg/mL in the experiment with HeLa. For the same molecule, the outcome with L1210 [1] was inactive. In the experiment with L1210 [2], the ILS at 200 mg/kg worked out at 33%.
The like results for `CCC(=O)O[C@H]1[C@@H]2Oc3nc(=N)ccn3[C@@H]2O[C@@H]1CO.Cl` were, in that order, 2550 nM, 600 nM, 0.1 µg/mL, “inactive” and 29%.
